{
  "source": "ChEMBL document CHEMBL1131043",
  "about": "“Nucleosides and nucleotides. 175. Structural requirements of the sugar moiety for the antitumor activities of new nucleoside antimetabolites, 1-(3-C-ethynyl-beta-D-ribo-pentofuranosyl)cytosine and -uracil1” (J Med Chem, 1998)",
  "key": {"KB [1]": {"system": "KB", "experiment": "Concentration required to inhibit 50% of human epidermoid KB cell growth was measured(in vitro) using MTT assay.", "format": "functional, cell-based", "outline": "(§1)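 Cells seeded at 2 × 10³/well, cultured with or without test nucleoside for 72 h, then 4 h further with MTT. Formazan dissolved in DMSO, OD read at 540 nm. % inhibition = [1 − OD sample/OD control] × 100; IC50 taken as concentration giving 50% growth inhibition. S-180 cytotoxicity run by the same method.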"}, "L1210": {"system": "L1210", "experiment": "Concentration required to inhibit 50% of murine leukemia L1210 cell growth was measured(in vitro) using MTT assay.", "format": "functional, cell-based, Mus musculus", "outline": "as §1"}, "Sarcoma-180 [2]": {"system": "Sarcoma-180", "experiment": "Phosphorylation by uridine/cytidine kinase(UCK) from mouse sarcoma -180 ascites cells was measured.", "format": "functional", "outline": "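UCK partially purified from mouse Sarcoma-180 ascites cells (ammonium sulfate 30–50%, Sephacryl S-200, hydroxyapatite, DEAE-Sepharose). Reaction: 50 mM Tris-HCl pH 8.0, 10 mM ATP, 10 mM NaF, 5 mM MgCl2, 1 mg/mL BSA, 0.6 mM nucleoside, 37 °C, 15 min (Cyd, Urd) or 60 min (others), stopped by boiling. Tritiated nucleosides: 5'-monophosphate on PEI-cellulose TLC counted; unlabeled: substrate consumption by C18 HPLC at 270 nm. Duplicate means.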"}, "Sarcoma-180 [3]": {"system": "Sarcoma-180", "experiment": "Cytotoxicity against sarcoma -180 cells was measured by […].", "format": "functional, cell-based", "details": "Mus musculus", "outline": "as §1"}, "KB [4]": {"system": "KB", "experiment": "The concentration required to inhibit 50% of human epidermoid KB cell growth was measured(in vitro) using MTT assay.", "format": "functional, cell-based", "outline": "as §1"}},
  "data": [
    {"molecule": "C#CC[C@]1(O)[C@@H](CO)O[C@@H](n2ccc(=O)[nH]c2=O)[C@@H]1O", "values": [
      {"measurement": "IC50", "setting": "KB [1]; Homo sapiens, KB", "result": "> 350", "unit": "µM"},
      {"measurement": "IC50", "setting": "L1210; Mus musculus, L1210", "result": "> 350", "unit": "µM"}
    ]},
    {"molecule": "O=c1ccn([C@@H]2O[C@H](CO)[C@](O)(C3CC3)[C@H]2O)c(=O)[nH]1", "values": [
      {"measurement": "IC50", "setting": "KB [1]; Homo sapiens, KB", "result": "> 350", "unit": "µM"},
      {"measurement": "IC50", "setting": "L1210; Mus musculus, L1210", "result": "> 350", "unit": "µM"}
    ]},
    {"molecule": "C#C[C@]1(O)[C@H](O)[C@@H](CO)O[C@H]1n1ccc(N)nc1=O", "values": [
      {"measurement": "IC50", "setting": "KB [1]; Homo sapiens, KB", "result": "> 350", "unit": "µM"},
      {"measurement": "IC50", "setting": "L1210; Mus musculus, L1210", "result": "> 350", "unit": "µM"}
    ]},
    {"molecule": "O=c1ccn([C@@H]2O[C@H](CO)[C@@H](O)[C@H]2O)c(=O)[nH]1", "note": "[URIDINE]", "values": [
      {"measurement": "Phosphorylating activity", "setting": "Sarcoma-180 [2]", "result": 755, "unit": "pmol/min/assay"}
    ]},
    {"molecule": "C=C[C@@]1(O)[C@@H](CO)O[C@@H](n2ccc(=O)[nH]c2=O)[C@@H]1O", "values": [
      {"measurement": "IC50", "setting": "KB [1]; Homo sapiens, KB", "result": 51.8, "unit": "µM"},
      {"measurement": "IC50", "setting": "Sarcoma-180 [3]", "result": "> 30", "unit": "µM"},
      {"measurement": "Phosphorylating activity", "setting": "Sarcoma-180 [2]", "result": 9.3, "unit": "pmol/min/assay"},
      {"measurement": "IC50", "setting": "L1210; Mus musculus, L1210", "result": 148, "unit": "µM"}
    ]},
    {"molecule": "C#CC[C@@]1(O)[C@@H](CO)O[C@@H](n2ccc(N)nc2=O)[C@@H]1O", "values": [
      {"measurement": "IC50", "setting": "KB [1]; Homo sapiens, KB", "result": "> 350", "unit": "µM"},
      {"measurement": "IC50", "setting": "L1210; Mus musculus, L1210", "result": "> 350", "unit": "µM"}
    ]},
    {"molecule": "CC[C@@]1(O)[C@@H](CO)O[C@@H](n2ccc(N)nc2=O)[C@@H]1O", "values": [
      {"measurement": "IC50", "setting": "KB [1]; Homo sapiens, KB", "result": 258, "unit": "µM"},
      {"measurement": "IC50", "setting": "Sarcoma-180 [3]", "result": "> 30", "unit": "µM"},
      {"measurement": "Phosphorylating activity", "setting": "Sarcoma-180 [2]", "result": 0, "unit": "pmol/min/assay"},
      {"measurement": "IC50", "setting": "L1210; Mus musculus, L1210", "result": 269, "unit": "µM"}
    ]},
    {"molecule": "C#CC[C@@]1(O)[C@@H](CO)O[C@@H](n2ccc(=O)[nH]c2=O)[C@@H]1O", "values": [
      {"measurement": "IC50", "setting": "KB [4]", "result": "> 350", "unit": "µM"},
      {"measurement": "IC50", "setting": "L1210; Mus musculus, L1210", "result": "> 350", "unit": "µM"}
    ]},
    {"molecule": "CC#C[C@@]1(O)[C@@H](CO)O[C@@H](n2ccc(N)nc2=O)[C@@H]1O", "values": [
      {"measurement": "IC50", "setting": "KB [1]; Homo sapiens, KB", "result": 14.6, "unit": "µM"},
      {"measurement": "IC50", "setting": "Sarcoma-180 [3]", "result": 13.9, "unit": "µM"},
      {"measurement": "Phosphorylating activity", "setting": "Sarcoma-180 [2]", "result": 160, "unit": "pmol/min/assay"},
      {"measurement": "IC50", "setting": "L1210; Mus musculus, L1210", "result": 24.5, "unit": "µM"}
    ]},
    {"molecule": "CCC#C[C@@]1(O)[C@@H](CO)O[C@@H](n2ccc(=O)[nH]c2=O)[C@@H]1O", "values": [
      {"measurement": "IC50", "setting": "KB [1]; Homo sapiens, KB", "result": 226, "unit": "µM"},
      {"measurement": "IC50", "setting": "L1210; Mus musculus, L1210", "result": 338, "unit": "µM"}
    ]},
    {"molecule": "C#C[C@@]1(O)[C@H](O)[C@@H](CO)O[C@H]1n1ccc(N)nc1=O", "note": "[2'-ETHYNYL-D-CYTIDINE]", "values": [
      {"measurement": "IC50", "setting": "KB [1]; Homo sapiens, KB", "result": "> 350", "unit": "µM"},
      {"measurement": "IC50", "setting": "L1210; Mus musculus, L1210", "result": "> 350", "unit": "µM"}
    ]},
    {"molecule": "C#C[C@@H]1[C@@H](O)[C@H](n2ccc(=O)[nH]c2=O)O[C@@H]1CO", "values": [
      {"measurement": "IC50", "setting": "KB [1]; Homo sapiens, KB", "result": "> 350", "unit": "µM"},
      {"measurement": "IC50", "setting": "L1210; Mus musculus, L1210", "result": "> 350", "unit": "µM"}
    ]},
    {"molecule": "CC#C[C@@]1(O)[C@@H](CO)O[C@@H](n2ccc(=O)[nH]c2=O)[C@@H]1O", "values": [
      {"measurement": "IC50", "setting": "KB [1]; Homo sapiens, KB", "result": 70.8, "unit": "µM"},
      {"measurement": "IC50", "setting": "L1210; Mus musculus, L1210", "result": 354, "unit": "µM"}
    ]},
    {"molecule": "C#C[C@@H]1[C@@H](O)[C@H](n2ccc(N)nc2=O)O[C@@H]1CO", "values": [
      {"measurement": "IC50", "setting": "KB [1]; Homo sapiens, KB", "result": "> 350", "unit": "µM"},
      {"measurement": "IC50", "setting": "Sarcoma-180 [3]", "result": "> 30", "unit": "µM"},
      {"measurement": "Phosphorylating activity", "setting": "Sarcoma-180 [2]", "result": 6.9, "unit": "pmol/min/assay"},
      {"measurement": "IC50", "setting": "L1210; Mus musculus, L1210", "result": "> 350", "unit": "µM"}
    ]},
    {"molecule": "CCC#C[C@@]1(O)[C@@H](CO)O[C@@H](n2ccc(N)nc2=O)[C@@H]1O", "values": [
      {"measurement": "IC50", "setting": "KB [1]; Homo sapiens, KB", "result": 108, "unit": "µM"},
      {"measurement": "IC50", "setting": "Sarcoma-180 [3]", "result": "> 30", "unit": "µM"},
      {"measurement": "Phosphorylating activity", "setting": "Sarcoma-180 [2]", "result": 0, "unit": "pmol/min/assay"},
      {"measurement": "IC50", "setting": "L1210; Mus musculus, L1210", "result": 129, "unit": "µM"}
    ]},
    {"molecule": "CCC[C@@]1(O)[C@@H](CO)O[C@@H](n2ccc(=O)[nH]c2=O)[C@@H]1O", "values": [
      {"measurement": "IC50", "setting": "KB [1]; Homo sapiens, KB", "result": "> 350", "unit": "µM"},
      {"measurement": "IC50", "setting": "L1210; Mus musculus, L1210", "result": "> 350", "unit": "µM"}
    ]},
    {"molecule": "C#C[C@]1(O)[C@@H](CO)O[C@@H](n2ccc(N)nc2=O)[C@@H]1O", "values": [
      {"measurement": "IC50", "setting": "KB [1]; kb", "result": "> 350", "unit": "µM"},
      {"measurement": "IC50", "setting": "L1210; l1210", "result": "> 350", "unit": "µM"}
    ]},
    {"molecule": "C#C[C@]1(O)[C@@H](CO)O[C@@H](n2ccc(=O)[nH]c2=O)[C@@H]1O", "values": [
      {"measurement": "IC50", "setting": "KB [1]; kb", "result": "> 350", "unit": "µM"},
      {"measurement": "IC50", "setting": "Sarcoma-180 [3]", "result": 0.013, "unit": "µM"},
      {"measurement": "Phosphorylating activity", "setting": "Sarcoma-180 [2]", "result": 141, "unit": "pmol/min/assay"},
      {"measurement": "IC50", "setting": "L1210; l1210", "result": "> 350", "unit": "µM"}
    ]},
    {"molecule": "Nc1ccn([C@@H]2O[C@H](CO)[C@@H](O)[C@H]2O)c(=O)n1", "note": "[CYTIDINE]", "values": [
      {"measurement": "Phosphorylating activity", "setting": "Sarcoma-180 [2]", "result": 812, "unit": "pmol/min/assay"}
    ]},
    {"molecule": "C#C[C@H]1[C@@H](O)[C@H](n2ccc(=O)[nH]c2=O)O[C@@H]1CO", "values": [
      {"measurement": "IC50", "setting": "KB [1]; Homo sapiens, KB", "result": "> 350", "unit": "µM"},
      {"measurement": "IC50", "setting": "L1210; Mus musculus, L1210", "result": "> 350", "unit": "µM"}
    ]},
    {"molecule": "C#CC[C@]1(O)[C@@H](CO)O[C@@H](n2ccc(N)nc2=O)[C@@H]1O", "values": [
      {"measurement": "IC50", "setting": "KB [1]; Homo sapiens, KB", "result": "> 350", "unit": "µM"},
      {"measurement": "IC50", "setting": "L1210; Mus musculus, L1210", "result": "> 350", "unit": "µM"}
    ]},
    {"molecule": "C=C[C@@]1(O)[C@@H](CO)O[C@@H](n2ccc(N)nc2=O)[C@@H]1O", "values": [
      {"measurement": "IC50", "setting": "KB [1]; Homo sapiens, KB", "result": 74.3, "unit": "µM"},
      {"measurement": "IC50", "setting": "Sarcoma-180 [3]", "result": "> 30", "unit": "µM"},
      {"measurement": "Phosphorylating activity", "setting": "Sarcoma-180 [2]", "result": 0, "unit": "pmol/min/assay"},
      {"measurement": "IC50", "setting": "L1210; Mus musculus, L1210", "result": 60.8, "unit": "µM"}
    ]},
    {"molecule": "Nc1ccn([C@@H]2O[C@H](CO)[C@](O)(C3CC3)[C@H]2O)c(=O)n1", "values": [
      {"measurement": "IC50", "setting": "KB [1]; Homo sapiens, KB", "result": "> 350", "unit": "µM"},
      {"measurement": "IC50", "setting": "L1210; Mus musculus, L1210", "result": "> 350", "unit": "µM"}
    ]}
  ]
}
